{
  "source": "ChEMBL document CHEMBL1143328",
  "about": "“Determination of 1-aryl-4-propylpiperazine pKa values: the substituent on aryl modulates basicity” (Bioorg Med Chem, 2009)",
  "data": [
    {"assay": "Dissociation constant, pKa by potentiometric titration method", "format": "physicochemical", "in_short": "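Each compound dissolved in ionic-strength-adjusted water (0.15 M), titrated with 0.5 M KOH up to pH 11. Steps capped at 0.2 pH units; each point recorded once drift fell below 0.002 pH/min. Electrode checked in pH 7.00 buffer and calibrated by blank titration daily.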", "values": [
      {"smiles": "CCCN1CCN(c2ccccc2)CC1", "pKa": 7.96},
      {"smiles": "CCCN1CCN(c2cccc(Cl)c2)CC1", "pKa": 7.83},
      {"smiles": "CCCN1CCN(c2ccccc2C(F)(F)F)CC1", "pKa": 8.8},
      {"smiles": "CCCN1CCN(c2ccccc2C#N)CC1", "pKa": 7.92},
      {"smiles": "CCCN1CCN(c2cccc(C)c2)CC1", "pKa": 7.83},
      {"smiles": "CCCN1CCN(c2cccc(O)c2)CC1", "pKa": 7.82},
      {"smiles": "CCCN1CCN(c2ccc(C#N)cc2)CC1", "pKa": 7.78},
      {"smiles": "CCCN1CCN(c2ccc(OC)cc2)CC1", "pKa": 7.88},
      {"smiles": "CCCN1CCN(c2cccc(OC)c2)CC1", "pKa": 7.86},
      {"smiles": "CCCN1CCN(c2ccccc2C)CC1", "pKa": 8.39},
      {"smiles": "CCCN1CCN(c2cccc(C(N)=O)c2)CC1", "pKa": 7.76},
      {"smiles": "CCCN1CCN(c2ccccc2[N+](=O)[O-])CC1", "pKa": 7.94},
      {"smiles": "CCCN1CCN(c2ccc(O)cc2)CC1", "pKa": 7.92},
      {"smiles": "CCCN1CCN(c2ccccc2Cl)CC1", "pKa": 8.07},
      {"smiles": "CCCN1CCN(c2ccc(Cl)cc2)CC1", "pKa": 7.83},
      {"smiles": "CCCN1CCN(c2ccc([N+](=O)[O-])cc2)CC1", "pKa": 7.59},
      {"smiles": "CCCN1CCN(c2cccc(C#N)c2)CC1", "pKa": 7.67},
      {"smiles": "CCCN1CCN(c2ccccc2C(N)=O)CC1", "pKa": 8.14},
      {"smiles": "CCCN1CCN(c2ccc(C(N)=O)cc2)CC1", "pKa": 7.84},
      {"smiles": "CCCN1CCN(c2ccc(C)cc2)CC1", "pKa": 7.92},
      {"smiles": "CCCN1CCN(c2ccccc2O)CC1", "pKa": 8.05},
      {"smiles": "CCCN1CCN(c2cccc(C(F)(F)F)c2)CC1", "pKa": 7.81},
      {"smiles": "CCCN1CCN(c2cccc([N+](=O)[O-])c2)CC1", "pKa": 7.7},
      {"smiles": "CCCN1CCN(c2ccc(C(F)(F)F)cc2)CC1", "pKa": 7.84},
      {"smiles": "CCCN1CCN(c2ccccc2OC)CC1", "pKa": 8.29}
    ]}
  ]
}
